Cneo AK release: causes C. neoformans cell lysis; adenylate kinase release luminescence, 4 h; normalised: neutral wells 0, clomiphene wells 100; lysis activity, % at 15 µM; 360,000 tested, 0.2% active;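 active = mean lysis activity across replicates of at least 80%, whatever share of replicates individually reach that level; inactive = mean lysis activity below 80%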
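Material – log-phase Cryptococcus neoformans yeast cells · Input – 5 × 10^6 yeast cells/mL · Medium – fresh YPD growth medium · Doses – single compound concentration per well · Timing – static 4 h at 37 °C with compound, 1 h detection · Detection – adenylate kinase release luminescence · Read-out – signal increase indicating cell lysis · Control set – Clomiphene as positive lysis control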
ERAP1 HTS inh: ERAP1 (human) enzyme inhibition | recombinant ERAP1, Leu-AMC fluorescence, 60 min | inhibition, % at 10.7 µM | 340,000 tested, 0.15% active | AID 652197;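 active = mean replicate inhibition of at least 30%, or all replicates individually reaching that 30% level; inactive = mean below 30% and not every replicate reaching it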;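 note: 0% = neutral control wells and 100% = L-leucinethiol positive control wells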
Target sequence (Q9NZ08 whole entry, looked up): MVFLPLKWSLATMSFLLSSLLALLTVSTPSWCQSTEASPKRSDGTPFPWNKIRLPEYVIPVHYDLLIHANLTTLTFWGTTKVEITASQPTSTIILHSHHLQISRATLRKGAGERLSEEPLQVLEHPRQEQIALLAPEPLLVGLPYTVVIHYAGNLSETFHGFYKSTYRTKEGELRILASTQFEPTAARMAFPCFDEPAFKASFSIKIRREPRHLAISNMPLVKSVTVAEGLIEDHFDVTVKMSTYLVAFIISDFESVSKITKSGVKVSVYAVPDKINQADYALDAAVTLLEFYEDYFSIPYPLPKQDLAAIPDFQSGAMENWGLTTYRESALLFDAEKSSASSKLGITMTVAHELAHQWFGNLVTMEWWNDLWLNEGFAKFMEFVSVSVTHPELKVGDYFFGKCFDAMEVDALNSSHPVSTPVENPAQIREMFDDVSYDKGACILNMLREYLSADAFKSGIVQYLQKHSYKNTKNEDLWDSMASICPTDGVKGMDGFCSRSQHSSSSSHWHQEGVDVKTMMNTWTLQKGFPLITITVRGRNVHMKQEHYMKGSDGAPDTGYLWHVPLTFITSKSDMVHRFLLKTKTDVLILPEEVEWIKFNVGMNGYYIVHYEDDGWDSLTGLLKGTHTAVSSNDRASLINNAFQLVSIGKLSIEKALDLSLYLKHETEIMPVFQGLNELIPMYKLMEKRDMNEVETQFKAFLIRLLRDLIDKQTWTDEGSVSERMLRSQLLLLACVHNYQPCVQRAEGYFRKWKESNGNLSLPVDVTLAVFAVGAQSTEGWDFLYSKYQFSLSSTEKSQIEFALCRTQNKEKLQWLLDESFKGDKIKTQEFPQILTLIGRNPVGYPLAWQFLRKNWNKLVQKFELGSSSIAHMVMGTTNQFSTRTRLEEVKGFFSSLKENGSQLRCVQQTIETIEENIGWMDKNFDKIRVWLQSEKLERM
PGC1a acetyl inh: PGC1a acetylation modulation, inhibitor mode | U2OS PGC1a acetylation, AlphaScreen anti-acetyl-lysine; with virally co-expressed GCN5 acetyltransferase | inhibition, % at 15.6 µM | 350,000 tested, 0.17% active;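 active = every replicate shows inhibition of at least 40%; inconclusive = mean inhibition at least 40% but some replicate below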;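 note: 0% = neutral control wells and 100% = positive control wells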
Ecoli rRNA inh: inhibits bacterial ribosomal RNA function over humanized ribosomes | E. coli WT GFP vs humanized-ribosome RFP mutants, fluorescence, 24 h; hits give low values; DMSO median 0, no signal -100 | GFP signal change (wild-type ribosome), % (test concentration not listed) | 350,000 tested, 1.6% active | AID 720706;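 active = significant combined selectivity score with lowered wild-type GFP, culture density cut under 30%, mutant RFP and density less affected; inactive = any of these conditions unmet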
FGF22 binding: FGF22 (human) thermal shift binding; 340,000 tested, 1.5% active; activity (Tm shift, normalised), % at 9.99 µM; recombinant FGF22 thermal shift, SYPRO orange fluorescence; percent of sucrose octasulfate shift, DMSO zero; AID 651658; Q9HCT0;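 active = mean Tm shift, scaled 0 neutral to 100 positive control, at about 1.3% or above, every replicate too, limit read from the data; inconclusive = no clear call, values can overlap the other calls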
HIV Env fusion: inhibitors of HIV Env-mediated cell fusion | HeLa-JRFL Env/CEM21 cell fusion, luciferase | inhibition, % at 12.3 µM | 360,000 tested, 1.1% active;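 active = mean replicate inhibition score of at least 50 and every replicate individually at or above 50; inconclusive = only one of the two criteria met; inactive = mean below 50 and not all replicates reaching 50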;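 note: 0% = plate neutral controls and 100% = maraviroc near 300 nM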
An asterisk follows results filed as active; [ ] = another dose, or the depositor's remark. A selection: hits, their analogues and other compounds. The true share with any hit is near 3.5%.

Results for O=c1[nH][nH]c2cc(=O)n(-c3cccc(C(F)(F)F)c3)nc12 ?
ERAP1 HTS inh: 1; Ecoli rRNA inh: 10; FGF22 binding: 0; HIV Env fusion: -19

How did COc1cc(C(=O)N2CCN(c3ccccc3OC)CC2)c([N+](=O)[O-])cc1OC do in these assays?
Cneo AK release: 1; ERAP1 HTS inh: 4; PGC1a acetyl inh: 3; Ecoli rRNA inh: 11; FGF22 binding: 0; HIV Env fusion: 15

What do the screens show for `Cc1ccc(S(=O)(=O)N2CCCC2CNC(=O)C(=O)NCc2ccc3c(c2)OCO3)cc1` (stereo not given)?
Cneo AK release: -1; ERAP1 HTS inh: 3; PGC1a acetyl inh: -8; Ecoli rRNA inh: 12; FGF22 binding: 43*

How did COC(=O)[C@]12C[C@H](CC(=O)N3CCN(C(=O)c4ccco4)CC3)C(=O)N(CCC3=CCCCC3)C1=C[C@H](C(C)(C)C)O[C@@H]2C do in these assays?
ERAP1 HTS inh: 1; Ecoli rRNA inh: 12; FGF22 binding: 0; HIV Env fusion: 74*

How did O=C1Cc2cc(NS(=O)(=O)c3ccc(F)cc3)cc3c2N1CCC3 do in these assays?
Cneo AK release: 3; ERAP1 HTS inh: -1; Ecoli rRNA inh: -3; FGF22 binding: 0; HIV Env fusion: -1

Results for CN(CC(=O)N1CCN(Cc2ccccc2)CC1)S(=O)(=O)c1cccc2nsnc12 ?
ERAP1 HTS inh: -1; Ecoli rRNA inh: 9; FGF22 binding: 1; HIV Env fusion: -2

What do the screens show for `O=C(c1cc(Cl)nc2ccccc12)N(Cc1nnc(-c2ccc(Cl)cc2)o1)C1CC1`?
ERAP1 HTS inh: -6; Ecoli rRNA inh: -27*; FGF22 binding: 0; HIV Env fusion: -11

Results for COc1ccc(C(C(=O)NC2CCCC2)N(C(=O)c2ccoc2C)c2ccc(C)cc2)cc1 (stereo not given) ?
Cneo AK release: 0; PGC1a acetyl inh: 0; HIV Env fusion: 90*

What do the screens show for `OCCC1CN(Cc2ccc3nonc3c2)CCN1Cc1ccsc1` (stereo not given)?
ERAP1 HTS inh: 3; PGC1a acetyl inh: 5; Ecoli rRNA inh: 8; FGF22 binding: 0; HIV Env fusion: 17

Results for CCCC(c1nnnn1Cc1cccs1)N1CCN(C)CC1 (stereo not given) ?
ERAP1 HTS inh: -2; PGC1a acetyl inh: 2; Ecoli rRNA inh: 14; HIV Env fusion: -9

What do the screens show for `Cc1nnc(SCC(=O)NC(=O)Nc2ccc3c(c2)OCCO3)s1`?
ERAP1 HTS inh: 2; Ecoli rRNA inh: -11; FGF22 binding: 43*; HIV Env fusion: -10

What do the screens show for `Cc1cccc2nc(-c3cccnc3)c(Nc3ccccc3)n12`?
Cneo AK release: -1; ERAP1 HTS inh: -3; PGC1a acetyl inh: -3; Ecoli rRNA inh: -36*; FGF22 binding: 0; HIV Env fusion: -3

What do the screens show for `Cc1cc2c(cc(C(=O)O)n2C)s1`?
Cneo AK release: 0; PGC1a acetyl inh: -12

Results for COc1ccc(CN(C)C[C@H]2OCCCC[C@H](C)Oc3ccc(NC(=O)Nc4ccccc4)cc3C(=O)N([C@@H](C)CO)C[C@H]2C)cc1 ?
Cneo AK release: 1; PGC1a acetyl inh: -14; Ecoli rRNA inh: 0; FGF22 binding: -1; HIV Env fusion: -26[16.7 µM]

How did C[C@@H]1CN([C@H](C)CO)C(=O)c2cc(NC(=O)Nc3ccc(F)cc3)ccc2O[C@@H](C)CCCCO[C@@H]1CN(C)Cc1ccc(Cl)c(Cl)c1 do in these assays?
Cneo AK release: -8; ERAP1 HTS inh: 3; PGC1a acetyl inh: -12; Ecoli rRNA inh: 3; FGF22 binding: 0; HIV Env fusion: 8[16.7 µM]

Results for CCOc1cccc(C(=O)N2CCCN(C)CC2)c1 ?
Cneo AK release: 0; ERAP1 HTS inh: 2; PGC1a acetyl inh: 21; Ecoli rRNA inh: 1; FGF22 binding: 0; HIV Env fusion: 12

Results for O=C(NNC(=O)c1ccccc1C(=O)O)c1ccc(-c2ccccc2)cc1 ?
ERAP1 HTS inh: -3; Ecoli rRNA inh: 7; FGF22 binding: 43*; HIV Env fusion: 8

What do the screens show for `Cc1cc(NC(=O)CCC(=O)N(Cc2ccco2)C2(C(=O)NC3CCCC3)CCC(C)CC2)no1` (stereo not given)?
Cneo AK release: 1; ERAP1 HTS inh: -1; PGC1a acetyl inh: -9; Ecoli rRNA inh: -4; FGF22 binding: 0; HIV Env fusion: 7

What do the screens show for `CCNC(=O)Nc1ccc2c(c1)C(=O)N(C)[C@@H]1CC[C@@H](CC(=O)NCC3CCCCC3)O[C@@H]1CO2`?
Cneo AK release: -4; ERAP1 HTS inh: -1; PGC1a acetyl inh: -4; Ecoli rRNA inh: 1; FGF22 binding: 0; HIV Env fusion: 57*[16.7 µM]

How did CCc1ccc(C(=O)COC(=O)[C@@H](NC(N)=O)[C@@H](C)CC)cc1 do in these assays?
ERAP1 HTS inh: -8; PGC1a acetyl inh: 6; Ecoli rRNA inh: -17; FGF22 binding: 43*; HIV Env fusion: -39

Results for CCN(CC)c1nc(Nc2ccccc2)nc(Oc2ccc(=O)[nH]n2)n1 ?
Cneo AK release: -4; PGC1a acetyl inh: -2; HIV Env fusion: 91*

How did CO[C@@H]1CN(C)C(=O)c2ccc(NC(=O)C3CC3)cc2OC[C@H](C)N(C(=O)c2ccncc2)C[C@H]1C do in these assays?
Cneo AK release: 81*; ERAP1 HTS inh: 8; PGC1a acetyl inh: 9; Ecoli rRNA inh: 3; FGF22 binding: 0; HIV Env fusion: 3[16.7 µM]

How did COc1ccc(CN(C)C[C@@H]2Oc3ccc(NC(=O)C4CC4)cc3C(=O)N([C@@H](C)CO)C[C@H]2C)cc1 do in these assays?
Cneo AK release: 92*; ERAP1 HTS inh: 1; PGC1a acetyl inh: -1; Ecoli rRNA inh: 5; FGF22 binding: 0; HIV Env fusion: 34[16.7 µM]

Results for C[C@@H]1CN([C@@H](C)CO)C(=O)c2cc(C#CC(C)(C)O)cnc2O[C@@H]1CN(C)C(=O)C1CCC1 ?
Cneo AK release: 1; ERAP1 HTS inh: 1; PGC1a acetyl inh: 5; Ecoli rRNA inh: 4; FGF22 binding: 0; HIV Env fusion: -4[16.7 µM]

Results for COCC1CCCN(Cc2cn(Cc3ccccc3)nc2-c2cc3ccccc3o2)C1 (stereo not given) ?
Cneo AK release: -3; ERAP1 HTS inh: -5; PGC1a acetyl inh: -11; Ecoli rRNA inh: -24; FGF22 binding: 0; HIV Env fusion: 58*

Results for COc1ccc(NC(=O)Nc2ccc3c(c2)C(=O)N([C@@H](C)CO)C[C@H](C)[C@H](CN(C)C(=O)c2ccccc2)OCCCC[C@H](C)O3)cc1 ?
Cneo AK release: 54; ERAP1 HTS inh: -3; PGC1a acetyl inh: 9; Ecoli rRNA inh: 0; FGF22 binding: 1.4*; HIV Env fusion: 56*[16.7 µM]

How did COC(=O)[C@@]12C[C@@H](CC(=O)NCc3ccccc3)C(=O)N(Cc3cccc4ccccc34)C1=CCC(C)(C)C2 do in these assays?
ERAP1 HTS inh: 1; Ecoli rRNA inh: -4; FGF22 binding: 20*; HIV Env fusion: 29

Assay outcomes from PubChem.
